Results on 24 compounds are retold here after ChEMBL document CHEMBL1139081, “Rational design, synthesis, and structure-activity relationship of benzoxazolones: new potent mglu5 receptor antagonists based on the fenobam structure” (Bioorg Med Chem Lett, 2007).

Each structure is given as a SMILES string. A value given as a limit tells only on which side of the number the result lay.

Data set [1] concerns the target T1, Metabotropic glutamate receptor 5 (Homo sapiens, UniProt P41594). As to the kind of experiment: Binding affinity to mGluR5.
In data set [2] the target is T1, Metabotropic glutamate receptor 5. The data set can be described thus: Antagonist activity at mGluR5 assessed as inhibition of Ca2+ […] by FLIPR. The format is functional.
For another data set, the species on record is Mus musculus. As to the kind of experiment: Decrease in stress-induced hyperthermia in NMRI mouse. The class given is functional. The conditions noted are these: read-out: MED. The procedure, abridged:
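Stress-induced hyperthermia model of anxiety in NMRI mice, read as change in temperature (DT). Oral dosing at 10 and 30 mg/kg, vehicle 0.3% Tween 80 in 0.9% NaCl, 60 min pre-treatment. Each group compared to vehicle by independent t-test.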

A short description of data set [3]: Half life in rat. The class given is ADME, organism-based. The conditions noted are these: in vivo.
Data set [4] in a line: Ratio of drug level in brain to plasma in rat after 3 hrs. The class given is ADME. The conditions noted are these: brain and plasma. The procedure, abridged:
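Blood/brain partitioning checked 3 h after administration as brain-to-plasma concentration ratio; cerebrospinal fluid concentration also measured, expressed as percentage of plasma concentration.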

Data set [5] in a line: Oral bioavailability in rat. The class given is ADME, organism-based. The conditions noted are these: in vivo.
The nature of data set [6]: Clearance in rat. The format is ADME, organism-based. The conditions noted are these: in vivo.
Data set [7] in a line: Volume of distribution in rat. The format is ADME, organism-based. The conditions noted are these: in vivo.

T1 sequence (P41594 whole entry): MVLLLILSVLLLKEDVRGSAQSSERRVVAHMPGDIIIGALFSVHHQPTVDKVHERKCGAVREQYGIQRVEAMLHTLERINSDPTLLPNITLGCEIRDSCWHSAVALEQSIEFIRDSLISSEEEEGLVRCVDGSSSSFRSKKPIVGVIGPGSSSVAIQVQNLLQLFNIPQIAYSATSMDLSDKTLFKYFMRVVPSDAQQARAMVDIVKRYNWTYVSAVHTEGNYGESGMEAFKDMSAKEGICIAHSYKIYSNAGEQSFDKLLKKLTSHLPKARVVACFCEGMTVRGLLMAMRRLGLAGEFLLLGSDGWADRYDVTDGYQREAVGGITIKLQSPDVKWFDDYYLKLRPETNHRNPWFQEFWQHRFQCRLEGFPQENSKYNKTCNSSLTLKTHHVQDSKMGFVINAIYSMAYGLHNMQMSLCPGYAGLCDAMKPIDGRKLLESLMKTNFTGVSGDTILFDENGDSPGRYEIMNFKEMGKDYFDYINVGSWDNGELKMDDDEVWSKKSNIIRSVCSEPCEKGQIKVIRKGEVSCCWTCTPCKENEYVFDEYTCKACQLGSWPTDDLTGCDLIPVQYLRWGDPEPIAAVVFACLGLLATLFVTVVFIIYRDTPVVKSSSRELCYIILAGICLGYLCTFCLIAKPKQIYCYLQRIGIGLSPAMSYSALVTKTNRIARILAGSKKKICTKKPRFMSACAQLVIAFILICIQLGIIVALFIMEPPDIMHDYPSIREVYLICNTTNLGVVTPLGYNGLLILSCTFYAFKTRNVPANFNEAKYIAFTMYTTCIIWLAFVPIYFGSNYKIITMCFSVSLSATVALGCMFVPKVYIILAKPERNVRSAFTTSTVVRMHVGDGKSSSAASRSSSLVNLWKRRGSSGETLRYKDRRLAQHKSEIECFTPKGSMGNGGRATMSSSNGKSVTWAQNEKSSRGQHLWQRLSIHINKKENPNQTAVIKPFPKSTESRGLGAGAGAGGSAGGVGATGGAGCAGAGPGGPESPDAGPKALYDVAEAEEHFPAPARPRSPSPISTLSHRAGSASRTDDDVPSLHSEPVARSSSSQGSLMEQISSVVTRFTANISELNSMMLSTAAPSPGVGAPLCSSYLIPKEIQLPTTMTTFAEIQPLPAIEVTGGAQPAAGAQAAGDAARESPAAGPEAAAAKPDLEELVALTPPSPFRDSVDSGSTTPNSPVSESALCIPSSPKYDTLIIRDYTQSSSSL

As for `Cc1nccc(NC(=O)c2cccc3oc(=O)[nH]c23)n1`, the Ki in data set [1] was found to be 1970 nM.

Consider `O=C(Nc1cccc(Br)c1)c1cccc2oc(=O)[nH]c12`, for which the Ki in data set [1] is 56 nM. Further, the concentration for half-maximal inhibition (IC50) in data set [2] is 94 nM.

Take `O=C(Nc1ccccn1)c1cccc2oc(=O)[nH]c12`: the inhibition constant Ki in data set [1] stood at 251 nM.

Compound `Cc1cccc(NC(=O)c2cccc3oc(=O)[nH]c23)n1` returned a Ki in data set [1] of 95 nM. Further, in the data set filed under Mus musculus, the minimal effective dose stood at 10 mg/kg. Further, the half-life in data set [3] is 13.2 min. Also, in data set [2], the IC50 was determined as 60 nM. For the same compound, the partition ratio (Kp) at 3 h in data set [4] was 0.06. The bioavailability in data set [5] came out at 64%. In data set [6], this compound gave a clearance of 8.2 mL/min/kg. The compound also registered a Vd in data set [7] of 0.18 L/kg.

Take `O=C(Nc1ccc(Cl)cc1)c1cccc2oc(=O)[nH]c12`: the inhibitory constant (Ki) in data set [1] stood at 3800 nM.

The compound `O=C(Nc1cccc(C(F)(F)F)c1)c1cccc2oc(=O)[nH]c12` gave a Ki in data set [1] of 485 nM. This Ki is about 7.8-fold lower than that of the compound before.

On to `Cc1nc(NC(=O)c2cccc3oc(=O)[nH]c23)cs1`, for which, in data set [1], the affinity, expressed as Ki, was 250 nM. Against the preceding compound, the Ki is about 1.9-fold lower.

As to `Cc1cccc(NC(=O)c2cccc3oc(=O)[nH]c23)c1`, in data set [1], affinity was put at a Ki of 109 nM. In addition, the concentration for half-maximal inhibition (IC50) in data set [2] worked out at 104 nM.

In the case of `O=C(Nc1cccc(Cl)c1)c1cccc2oc(=O)[nH]c12`, in data set [1], the affinity corresponds to a Ki of 68 nM. The half-inhibitory concentration (IC50) in data set [2] amounted to 195 nM.

In turn, `O=C(Nc1ccccc1Cl)c1cccc2oc(=O)[nH]c12` yielded a Ki in data set [1] of over 10000 nM.

With `O=C(Nc1cccc(Cl)c1)c1cccc2[nH]c(=O)[nH]c12`, the affinity in data set [1] corresponds to a Ki of 3900 nM.

With `CC(=O)Nc1ccccc1C(=O)Nc1cccc(Cl)c1`, in data set [1], the inhibition constant Ki was over 10000 nM.

Turning to `O=C(Nc1cc(Cl)cc(Cl)c1)c1cccc2oc(=O)[nH]c12`, the Ki in data set [1] was over 10000 nM.

As for `O=C1COc2cccc(C(=O)Nc3cccc(Cl)c3)c2N1`, the affinity in data set [1], expressed as Ki, was 2900 nM.

As to `N#Cc1cccc(NC(=O)c2cccc3oc(=O)[nH]c23)c1`, affinity in data set [1] was put at a Ki of 327 nM.

Consider `O=C(Nc1cccc(Cl)c1)c1cccc2nc[nH]c12`, for which the Ki in data set [1] is over 10000 nM.

In data set [1], `O=C(Nc1cccc(Cl)c1)c1cccc2cc[nH]c12` displayed an inhibition constant (Ki) of 3900 nM. In other words, the single-digit micromolar range.

As to `O=C(Nc1ccccc1)c1cccc2oc(=O)[nH]c12`, in data set [1], the inhibition constant (Ki) came out at 2200 nM.

In data set [1], `O=C1Cc2cccc(C(=O)Nc3cccc(Cl)c3)c2N1` came in with a Ki of 397 nM.

For `O=C(Nc1cccc(Cl)c1)c1cccc2nn[nH]c12`, in data set [1], the Ki is over 10000 nM.

In data set [1], `O=C(Nc1cccc(Cl)c1)c1cccc2[nH]c(=O)oc12` came in with an inhibitory constant (Ki) of over 10000 nM.

`Cn1c(=O)[nH]c2c(C(=O)Nc3cccc(Cl)c3)cccc21` returned a Ki in data set [1] of over 10000 nM.

`COc1cccc(NC(=O)c2cccc3oc(=O)[nH]c23)c1` showed a Ki in data set [1] of 3900 nM.

The compound `Cc1cc(NC(=O)c2cccc3oc(=O)[nH]c23)ccn1` had a Ki in data set [1] of 3100 nM.
